High-throughput results (PubChem BioAssay)
TAAR1 agonist: human TAAR1 agonism; activation, % at 3 µM; 360,000 tested, 0.99% active; CHO RD-HGA16 TAAR1, Fluo-8 calcium fluorescence; vehicle wells 0%, saturating PEA agonist 100%;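 active = activation above the mean activation of all test compounds in the run plus 3 SD, cut at about 38% in these data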
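Test system: RD-HGA16 (CHO) cells co-expressing Gα16 and hTAAR1 / Benchmarks: DMSO vehicle as 0%, PEA at EC100 as 100% / Repeats: no replicates (n 1) / Measure: % activation from peak over basal fluorescence ratio, DMSO-to-PEA scaled / Timing: 17-24 h plating, Fluo-8 75 min 37 °C, 30 min RT / Technique: kinetic Fluo-8 calcium fluorescence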
TRPN1 ag: zebrafish TRPN1 (NompC) channel agonism | HEK293 zebrafish TRPN1-YFP, Fluo-8 calcium fluorescence; 100% = response to 87 µM carbachol | activation, % at 3 µM | 220,000 tested, 0.18% active;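 active = activation above its plate's cutoff, the mean activation of test wells on that plate plus 3 SD, cut at about 19% in these data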;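 also: 0% = DMSO alone and 100% = 87 µM carbachol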
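Material: zebrafish TRPN1-YFP in HEK293 cells. Doses: one dose of 3 µM, 0.3% DMSO. Incubation: dye 1 h 37 °C plus 30 min RT. Measured by: intracellular calcium fluorescence with Fluo-8.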
TRPML3 ag: human mucolipin-3 channel agonism. Q8TDD5. HEK293 TRPML3-YFP, Fluo-8 calcium fluorescence; 100% = the carbachol control signal. activation, % at 3 µM. 220,000 tested, 0.29% active. AID 1448;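 active = activation above its plate's cutoff, the mean activation of the plate's test wells plus 3 SD, cut at about 12% in these data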;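 also: 0% = DMSO only wells and 100% = carbachol wells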
Target sequence (Q8TDD5 whole entry, looked up): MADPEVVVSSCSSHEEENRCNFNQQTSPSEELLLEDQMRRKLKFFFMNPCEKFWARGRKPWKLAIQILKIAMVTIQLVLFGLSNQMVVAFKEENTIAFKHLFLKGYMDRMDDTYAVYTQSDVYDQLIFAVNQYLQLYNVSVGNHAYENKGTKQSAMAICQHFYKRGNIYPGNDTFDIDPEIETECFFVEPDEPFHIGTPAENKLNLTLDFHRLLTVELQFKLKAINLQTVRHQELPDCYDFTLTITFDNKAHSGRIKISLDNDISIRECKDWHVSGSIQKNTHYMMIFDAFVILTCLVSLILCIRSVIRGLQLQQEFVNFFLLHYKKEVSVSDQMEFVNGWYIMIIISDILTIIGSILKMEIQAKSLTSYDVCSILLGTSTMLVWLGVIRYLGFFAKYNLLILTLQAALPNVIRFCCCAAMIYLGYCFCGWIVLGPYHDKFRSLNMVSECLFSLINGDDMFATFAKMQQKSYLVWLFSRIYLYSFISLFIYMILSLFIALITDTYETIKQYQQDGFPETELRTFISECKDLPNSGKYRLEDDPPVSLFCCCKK
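Test system: TRPML3-YFP stable HEK293 cells. Doses: single point at 3 µM. Incubation: dye loading 1 h 37 °C then 30 min ambient, 125 s read. Signal: Fluo-8 calcium dye fluorescence, ex 470-495, em 515-575 nm. Measure: percent activation from peak-to-basal fluorescence ratio, scaled between DMSO and carbachol.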
LANA-H2B inh: blocks KSHV LANA binding to histone H2A/H2B; Q9QR71; cell-free LANA-H2A/H2B peptide, fluorescence polarization; inhibition, % (no concentration beside the values); 320,000 tested, 0.6% active; AID 2629; in the data active = inhibition mostly above about 10%, no sharp cut-off; inactive = mostly below about 6.7%
GPR7 antagonist: antagonists of human GPR7 (neuropeptides B/W receptor 1). 290,000 tested, 1.1% active. inhibition, % at 4.4 µM. AID 1861. GPR7-expressing cells, fluorescence antagonist assay; in the data active = inhibition above about 16%, passing the limit was not always enough;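 also: cells stimulated with the agonist NPW; 0% = agonist with vehicle and 100% = vehicle without agonist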
TAAR1 antag: antagonists of human TAAR1. AID 624466. CHO RD-HGA16 TAAR1, Fluo-8 calcium fluorescence, antagonist. 360,000 tested, 1.5% active. inhibition, % at 3 µM;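 active = inhibition above a per-plate cutoff, the mean inhibition of test compounds on that plate plus 3 SD, cut at about 49% in these data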;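 also: 0% = DMSO plus EC80 beta-PEA response and 100% = DMSO alone without agonist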
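System: RD-HGA16 CHO cells with stable hTAAR1 and Gα16 | Probe or stimulus: EC80 β-phenethylamine stimulus | Dosing: 3 µM, single point | Times: Dye loading 75 min at 37 °C, then 30 min room temperature | Measured by: Fluo-8 calcium-sensitive fluorescence | Read-out basis: % inhibition of agonist calcium response | Replicates: n of 1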
TAAR1 ag conf: human TAAR1 agonism, confirmed; shares compounds with TAAR1 agonist; CHO RD-HGA16 TAAR1, Fluo-8 calcium fluorescence; scaled: DMSO 0%, maximal phenethylamine 100%; activation, % at 3 µM; 2,400 tested, 82% active;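 active = activation above a cutoff set at the run's mean compound activation plus 3 SD, cut at about 39% in these data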
Ga16 nonsel ag: nonselective agonism, TAAR1 counter-screen; shares compounds with TAAR1 agonist; CHO-Ga16 parental, Fluo-8 calcium fluorescence; normalized to maximal ATP response, DMSO zero; activation, % at 3 µM; 2,400 tested, 50% active;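 active = activation above the run cutoff, the mean activation over all tested wells plus 3 SD, cut at about 12% in these data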;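 also: 0% = DMSO wells and 100% = maximal ATP response on the peak over basal ratio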
TAAR1 desens: TAAR1 response desensitization, agonist counter-screen | shares compounds with TAAR1 agonist | CHO RD-HGA16 hTAAR1, Fluo-8 calcium, beta-PEA response inhibition | inhibition, % at 3 µM | 2,400 tested, 46% active;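 active = inhibition above the run cutoff, the mean inhibition of all test compounds plus 3 SD, cut at about 49% in these data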;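 also: beta-PEA stimulus applied at its EC80; loss of beta-PEA calcium signal after compound pretreatment read as receptor desensitization; 0% = DMSO with beta-PEA at EC80 and 100% = DMSO alone without agonist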
Ga16 nonsel ant: counter-screen for TAAR1 agonists: nonselective Ga16 antagonists | shares compounds with TAAR1 agonist | CHO-Ga16 ATP-induced calcium, Fluo-8 fluorescence | inhibition, % at 3 µM | 2,400 tested, 39% active | AID 651952;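 active = inhibition above the plate's mean compound inhibition plus 3 SD, computed per plate, cut at about 22% in these data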;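 also: 0% = EC80 ATP with DMSO and 100% = DMSO wells without ATP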
An asterisk follows results filed as active; · = no result given. An excerpt weighted towards active compounds, which were near 3.4% of everything screened.

SMILES | TAAR1 agonist | TRPN1 ag | TRPML3 ag | LANA-H2B inh | GPR7 antagonist | TAAR1 antag | TAAR1 ag conf | Ga16 nonsel ag | TAAR1 desens | Ga16 nonsel ant
O=S(=O)(NCCOc1ccccc1F)c1cccc(Br)c1 | 14.5 | · | · | -2.7 | · | 1.3 | · | · | · | ·
CC(C)[C@H](NC(=O)c1ccccc1)C(=O)N1CCC[C@H]1C(=O)NCCc1ccccc1Cl | 79.6* | · | · | · | · | 83.4* | 95.8* | 4.2 | 93.1* | 4.2
O=C(NCCc1ccccc1Cl)[C@@H]1CCCN1C(=O)[C@@H](NC(=O)N1CCOCC1)C1CCCCC1 | 57.2* | · | · | · | · | 34.7 | 74.4* | 2.3 | 80.2* | 5.7
COc1cc(CN2CCNC(=O)C2CC(=O)N2CCc3ccccc3C2)cc(OC)c1 (centres undefined) | 65.6* | 0.9 | 0.0 | -0.1 | 7.8 | -4.4 | 67.6* | 0.6 | 14.9 | 0.9
COc1cccc(Nc2nc(C(N)C3CCCCC3)cs2)n1 (centres undefined) | 52.8* | · | · | · | · | 15.4 | 47.0* | 17.9* | 27.9 | 22.5*
Cc1ccc(-c2nc(CS(=O)(=O)CC(=O)N3CCCCCC3)c(C)o2)cc1 | -1.4 | 1.6 | 0.7 | 1.8 | 1.4 | -41.8 | · | · | · | ·
COCCNc1ncnc2c1ncn2[C@H]1CN(Cc2ccco2)C[C@@H](CO)O1 | 0.5 | · | · | · | · | -9.5 | · | · | · | ·
O=C(N/N=C/c1sc2ccccc2c1O)c1ccccc1 | · | 5.9 | 5.6 | -6.9 | -6.4 | · | · | · | · | ·
COC(=O)CCN1CCC2CC1c1cc(Cl)ccc12 (centres undefined) | 1.0 | · | · | · | · | -4.3 | · | · | · | ·
O=C(Cc1n[nH]c(=O)[nH]c1=O)N/N=C/c1cccc(Cl)c1 | 29.0 | 2.2 | -0.2 | 2.8 | -4.2 | 8.2 | · | · | · | ·
CC1C/C(=C/c2cccn2C)C(=O)/C(=C/c2cccn2C)C1 (centres undefined) | 66.6* | 0.9 | 1.1 | -43.0 | -2.3 | 75.5* | 39.6* | 45.4* | 50.5* | 64.7*
NC(=O)c1ccc(NC(=O)CCN=C2NS(=O)(=O)c3ccccc32)cc1 | -0.2 | · | · | -1.2 | · | 1.1 | · | · | · | ·
Clc1ccc(-c2ccc(C=Nc3ccc(N4CCOCC4)cc3)o2)cc1 | 54.0* | -1.4 | 0.3 | 6.0 | -9.0 | -1.9 | 27.3 | 15.0* | 15.9 | 18.0
CCCCn1c(=O)[nH]c2nc3cc(NC(C)=O)ccc3nc2c1=O | 1.7 | 0.3 | -0.1 | 0.3 | 4.5 | -17.2 | · | · | · | ·
Brc1ccc2ncnc(Nc3cccc4ccccc34)c2c1 | 52.8* | -0.8 | 0.5 | 3.2 | -10.1 | 1.3 | 15.3 | 30.3* | 2.2 | 5.1
CC(=O)Nc1sc(/C(C#N)=C/c2ccc(Cl)c(Cl)c2)nc1-c1ccc(C)cc1 | 68.4* | 1.5 | 1.2 | · | -2.6 | 81.5* | 42.3* | 56.0* | 75.9* | 66.5*
O=C(COCC(=O)N/N=C/c1ccc(F)cc1)N/N=C/c1ccc(F)cc1 | 54.3* | -1.7 | 0.2 | 0.9 | 0.8 | 7.2 | 66.3* | 0.5 | 42.3 | 14.1
O=C(NCc1ccccc1Cl)c1ccc(Cn2cc(C(F)(F)F)ccc2=O)cc1 | 9.5 | 1.0 | 0.6 | 3.9 | 7.3 | 16.1 | · | · | · | ·
Cc1ccc(-c2nc(CS(=O)(=O)CC(=O)N3CCc4ccccc4C3)c(C)o2)cc1 | 66.2* | -1.1 | 0.7 | -1.2 | -10.1 | 30.2 | 82.3* | 2.2 | 64.5* | 14.6
